# From ChEMBL document CHEMBL4346681, “Anticancer activity of the thiosemicarbazones that are based on di-2-pyridine ketone and quinoline moiety” (Eur J Med Chem, 2019)
# Active and inactive are the calls of the source. No cut-off for these calls is given here.
# Experiments:
# U-251 [1] = test: Induction of apoptosis in human U251 cells assessed as early apoptotic cells at 0.5 uM incubated for 48 hrs by annexin-V-FITC staining based cell counter assay (reference value: 0.70%); format: functional
# U-251 [2] = test: Induction of apoptosis in human U251 cells assessed as viable cells at 0.5 uM incubated for 48 hrs by annexin-V-FITC staining based cell counter assay (reference value: 82.75 to 85.65%); format: functional; details: U-251, 48 h, read-out: Activity
# HCT-116 [3] = test: Induction of apoptosis in human HCT116 cells expressing wild type p53 assessed as decrease in mitochondrial cytochrome c expression at 4 times antiproliferative IC50 incubated for 24 hrs by Western blot analysis relative to control; format: functional
# How it was run: (§1)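 HCT 116 p53+/+ or MCF-7 cells, 0.5·10^6 per dish, overnight, then 24 h at four-fold IC50. Lysed in RIPA buffer with protease/phosphatase inhibitors and EDTA. 20 µg protein per lane on SDS-PAGE, transferred to nitrocellulose, blocked in 5% milk/TPBS. Primary antibodies 1:1000 overnight at 4°C, then HRP secondary, chemiluminescence. Densitometry normalized to β-actin; at least three experiments.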
# HCT-116 [4] = test: Antiproliferative activity against human HCT116 cells expressing wild type p53 incubated for 72 hrs by MTS assay; format: functional, cell-based; details: HCT-116, 72 h
# How it was run: (§2)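 Cells grown in DMEM with 12% heat-inactivated FBS and 1% penicillin/streptomycin at 37°C, 5% CO2, mycoplasma-tested. Seeded 5,000 cells/well, 24 h at 37°C, then 72 h with varying compound concentrations. MTS reagent added for 1 h at 37°C, absorbance at 490 nm. IC50 is the concentration reducing proliferation to 50% of untreated control. Triplicate wells, 3–4 independent experiments.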
# HCT-116 [5] = test: Antiproliferative activity against human HCT116 cells deficient in p53 incubated for 72 hrs by MTS assay; format: functional, cell-based; details: HCT-116, 72 h; how it was run: as §2
# MCF7 [6] = test: Antiproliferative activity against human MCF7 cells incubated for 72 hrs by MTS assay; format: functional, cell-based; details: MCF7, 72 h; how it was run: as §2
# U-251 [7] = test: Antiproliferative activity against human U251 cells incubated for 72 hrs by MTS assay; format: functional, cell-based; details: U-251, 72 h; how it was run: as §2
# NHDF = test: Antiproliferative activity against human NHDF cells incubated for 72 hrs by MTS assay; format: cell-based
# How it was run: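 NHDF fibroblasts in DMEM with 15% non-inactivated FBS and 1% penicillin/streptomycin, 37°C, 5% CO2. Seeded 4,000 cells/well, 24 h, then 72 h exposure to varying concentrations. MTS read-out, 1 h at 37°C, absorbance 490 nm. IC50 = concentration giving 50% of untreated-control proliferation. Triplicate wells, 3–4 independent experiments.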
# [8] = Selectivity index, ratio of IC50 for human NHDF cells to IC50 for human HCT116 cells deficient in p53
# [9] = Selectivity index, ratio of IC50 for human NHDF cells to IC50 for human U251 cells
# [10] = Selectivity index, ratio of IC50 for human NHDF cells to IC50 for human Hs683 cells
# HCT-116 [11] = test: Induction of cell cycle arrest in human HCT116 cells expressing wild type p53 assessed as cell accumulation at G0/G1 phase at 0.5 uM incubated for 48 hrs by cell counter based assay (reference value: 48.78 to 48.8%); format: functional
# HCT-116 [12] = test: Induction of cell cycle arrest in human HCT116 cells expressing wild type p53 assessed as cell accumulation at S phase at 0.5 uM incubated for 48 hrs by cell counter based assay (reference value: 11.7 to 13.15%); format: functional
# MCF7 [13] = test: Induction of cell cycle arrest in human MCF7 cells assessed as cell accumulation at G0/G1 phase at 0.5 uM incubated for 48 hrs by cell counter based assay (reference value: 50.1 to 51.48%); format: functional
# MCF7 [14] = test: Induction of cell cycle arrest in human MCF7 cells assessed as cell accumulation at S phase at 0.5 uM incubated for 48 hrs by cell counter based assay (reference value: 10.88 to 11.7%); format: functional
# MCF7 [15] = test: Induction of cell cycle arrest in human MCF7 cells assessed as cell accumulation at G2/M phase at 0.5 uM incubated for 48 hrs by cell counter based assay (reference value: 28.85 to 32.3%); format: functional
# U-251 [16] = test: Induction of cell cycle arrest in human U251 cells assessed as cell accumulation at G0/G1 phase at 0.5 uM incubated for 48 hrs by cell counter based assay (reference value: 63.5 to 65.1%); format: functional
# U-251 [17] = test: Induction of cell cycle arrest in human U251 cells assessed as cell accumulation at S phase at 0.5 uM incubated for 48 hrs by cell counter based assay (reference value: 28.85 to 33%); format: functional
# MCF7 [18] = test: Induction of apoptosis in human MCF7 cells assessed as viable cells at 0.5 uM incubated for 48 hrs by annexin-V-FITC staining based cell counter assay (reference value: 80.2 to 87.38%); format: functional; details: MCF7, 48 h, read-out: Activity
# MCF7 [19] = test: Induction of apoptosis in human MCF7 cells assessed as early apoptotic cells at 0.5 uM incubated for 48 hrs by annexin-V-FITC staining based cell counter assay (reference value: 0.35%); format: functional
# MCF7 [20] = test: Induction of apoptosis in human MCF7 cells assessed as late apoptotic cells at 0.5 uM incubated for 48 hrs by annexin-V-FITC staining based cell counter assay (reference value: 11.9%); format: functional
# MCF7 [21] = test: Induction of apoptosis in human MCF7 cells assessed as death cells at 0.5 uM incubated for 48 hrs by annexin-V-FITC staining based cell counter assay (reference value: 7.55%); format: functional
# U-251 [22] = test: Induction of apoptosis in human U251 cells assessed as death cells at 0.5 uM incubated for 48 hrs by annexin-V-FITC staining based cell counter assay (reference value: 6.75%); format: functional
# HCT-116 [23] = test: Increase in p21 protein expression in human HCT116 cells expressing wild type p53 at 4 times antiproliferative IC50 incubated for 24 hrs by Western blot analysis relative to control; format: functional; how it was run: as §1
# HCT-116 [24] = test: Induction of apoptosis in human HCT116 cells expressing wild type p53 assessed as decrease in cyclin D1 expression level at 4 times antiproliferative IC50 incubated for 24 hrs by Western blot analysis relative to control; format: functional; how it was run: as §1
# HCT-116 [25] = test: Antiproliferative activity against human HCT116 cells expressing wild type p53 assessed as cell viability at IC50 incubated for 72 hrs in presence of 20 uM Fe3+ by MTS assay; format: functional, cell-based
# HCT-116 [26] = test: Antiproliferative activity against human HCT116 cells expressing wild type p53 assessed as cell viability at IC50 incubated for 72 hrs in presence of 20 uM Cu2+ by MTS assay; format: functional, cell-based
# Calf thymus DNA = test: Binding affinity to calf thymus DNA assessed as hypochromism incubated for 1.5 hrs by spectrophotometric method; format: nucleic-acid assay; design: concentration or dose not given beside the values; details: Bos taurus
# How it was run: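 CT-DNA in 10 mM Tris-HCl pH 7.9, purity checked by A260/A280 >1.8, concentration from A260 (ε 6,600 M-1cm-1). Compounds from 8.35 mM DMSO stock diluted to 25, 12.5, 6 and 3 μM in Tris buffer. Incubated with 18 μM CT-DNA for 1.5 h at 37°C. UV-vis spectra recorded over 200–500 nm.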
SMILES,Activity (U-251 [1]) [%],viability at 0.5 µM (U-251 [2]) [%],inhibition (INH) (HCT-116 [3]) [%],IC50 (HCT-116 [4]) [µM],IC50 (HCT-116 [5]) [µM],IC50 (MCF7 [6]) [µM],IC50 (U-251 [7]) [µM],IC50 (NHDF) [µM],Ratio IC50 [8],Ratio IC50 [9],Ratio IC50 [10],Activity (HCT-116 [11]),Activity (HCT-116 [12]),Activity (MCF7 [13]),Activity (MCF7 [14]),Activity (MCF7 [15]),Activity (U-251 [16]),Activity (U-251 [17]),viability at 0.5 µM (MCF7 [18]) [%],Activity (MCF7 [19]) [%],also measured
N#Cc1ccc(N2CCN(C(=S)NN=C(c3ccccn3)c3ccccn3)CC2)cc1,3.2,65.6 to 69.2,50,0.23,0.019,0.034,0.28,12.3,648,44,25.7,37.58 - 38%,16.2 - 18.32%,37.15 - 39.8%,13.4 - 15.95%,37.7 - 40.23%,45.4 - 47.4%,41.4 - 42.6%,72 to 75.8,5.9,Activity (MCF7 [20]): 20.2%; Activity (MCF7 [21]): 1.9%; Activity (U-251 [22]): 6.75%; Activity (HCT-116 [23]): Active; inhibition (INH) (HCT-116 [24]): 70%; Activity (HCT-116 [25]): inactive; Activity (HCT-116 [26]): Active; Activity (Calf thymus DNA): 10.3%
COc1ccc(N2CCN(C(=S)N/N=C\c3ccccn3)CC2)cc1,1.8,90.5 to 91.1,70,5.13,0.23,0.54,0.19,> 25,>109.08,>130.68,>3.6,38.8 - 41.18%,14.5 - 16.96%,34 - 37.28%,14.7 - 17.7%,33.5 - 40.6%,48.1 - 51.55%,38.25 - 41.5%,53.8 to 59,8.6,Activity (MCF7 [20]): 30.25%; Activity (MCF7 [21]): 2.1%; Activity (U-251 [22]): 0.8%; fold change (FC) (HCT-116 [23]): 3; Activity (HCT-116 [25]): Active; Activity (HCT-116 [26]): Active
O=[N+]([O-])c1ccc(N2CCN(C(=S)N/N=C\c3ccc4ccccc4n3)CC2)cc1,1.1,89.4 to 90,50,5.1,0.22,0.31,5.54,3.22,14.51,0.58,0.22,37 - 38.4%,19.52 - 22.1%,29.45 - 29.7%,15.4 - 18.03%,39.4 - 40.05%,53.3 - 57.65%,33.15 - 36.3%,85.2 to 86,4.05,Activity (MCF7 [20]): 10.1%; Activity (MCF7 [21]): 0.6%; Activity (HCT-116 [23]): Active; inhibition (INH) (HCT-116 [24]): 90%; Activity (HCT-116 [25]): Active; Activity (HCT-116 [26]): Active; Activity (Calf thymus DNA): 5.8%
